Measurements: ChEMBL document CHEMBL3865784 (Eur J Med Chem, 2016)

How the values were obtained:
V79 [1] = assay: Selectivity index, ratio of IC50 for NQO1-deficient chinese hamster V79 cells to IC50 for human PC3 cells overexpressing NQO1
Summary of the method: (§1)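 Selectivity index is IC50 in the normal cells divided by IC50 in the cancer line. Normal cells: V79 and L929 in DMEM, PBMC in RPMI with phytohaemagglutinin. Cancer lines in RPMI with 10% FBS, seeded at 0.1 × 10^6 (HL-60) or 0.7 × 10^5 cells/well (solid tumors). Absorbance 550 nm; nonlinear regression.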

[2] = Cytotoxicity against NQO1-deficient human PBMC assessed as reduction in cell viability after 72 hrs by MTT assay; assay type: toxicity, cell-based; conditions: for IC50: pbmc
[3] = Cytotoxicity against human PC3 cells overexpressing NQO1 assessed as reduction in cell viability after 72 hrs by MTT assay; assay type: functional, cell-based; conditions: PC-3, 72 h
[4] = Cytotoxicity against NQO1-deficient human HL60 cells assessed as reduction in cell viability after 72 hrs by MTT assay; assay type: functional, cell-based; conditions: HL-60, 72 h
Summary of the method: (§2)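 Cancer lines from NCI, grown in RPMI 1640 with 10% FBS, 2 mM L-glutamine, penicillin/streptomycin, 37 °C, 5% CO2; seeded 0.1 × 10^6 cells/well (HL-60) or 0.7 × 10^5 cells/well (solid tumours). Compounds in DMSO, final 0.1% v/v; DMSO vehicle as negative control.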

L929 [5] = assay: Selectivity index, ratio of IC50 for NQO1-deficient mouse L929 cells to IC50 for human PC3 cells overexpressing NQO1; summary of the method: as §1
HCT-116 [6] = assay: Selectivity index, ratio of IC50 for NQO1-deficient chinese hamster V79 cells to IC50 for human HCT116 cells expressing NQO1
Summary of the method: as §1, with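 “line. All IC50s come from 72 h MTT assays.” for “line.”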

HCT-116 [7] = assay: Selectivity index, ratio of IC50 for NQO1-deficient human PBMC to IC50 for human HCT116 cells expressing NQO1
Summary of the method: as §1, with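 “line. All IC50s come from 72 h MTT assays.” for “line.”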

PC-3 = assay: Selectivity index, ratio of IC50 for NQO1-deficient human PBMC to IC50 for human PC3 cells overexpressing NQO1; summary of the method: as §1
HCT-116 [8] = assay: Selectivity index, ratio of IC50 for NQO1-deficient mouse L929 cells to IC50 for human HCT116 cells expressing NQO1
Summary of the method: as §1, with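 “line. All IC50s come from 72 h MTT assays.” for “line.”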

L929 [9] = assay: Selectivity index, ratio of IC50 for NQO1-deficient mouse L929 cells to IC50 for NQO1-deficient human HL60 cells; assay type: functional; summary of the method: as §1
[10] = Cytotoxicity against NQO1-deficient chinese hamster V79 cells assessed as reduction in cell viability after 72 hrs by MTT assay; assay type: toxicity, cell-based, Cricetulus griseus; conditions: v79
HL-60 [11] = assay: Selectivity index, ratio of IC50 for NQO1-deficient human PBMC to IC50 for NQO1-deficient human HL60 cells; summary of the method: as §1
[12] = Cytotoxicity against human MDA-MB-435 cells overexpressing NQO1 assessed as reduction in cell viability after 72 hrs by MTT assay; assay type: functional, cell-based; conditions: MDA-MB-435, 72 h; summary of the method: as §2
HL-60 [13] = assay: Selectivity index, ratio of IC50 for NQO1-deficient chinese hamster V79 cells to IC50 for NQO1-deficient human HL60 cells; assay type: functional; summary of the method: as §1
[14] = Cytotoxicity against human SF295 cells overexpressing NQO1 assessed as reduction in cell viability after 72 hrs by MTT assay; assay type: functional, cell-based; conditions: SF-295, 72 h
[15] = Cytotoxicity against human OVCAR8 cells overexpressing NQO1 assessed as reduction in cell viability after 72 hrs by MTT assay; assay type: functional, cell-based; conditions: OVCAR-8, 72 h; summary of the method: as §2
[16] = Cytotoxicity against human HCT116 cells expressing NQO1 assessed as reduction in cell viability after 72 hrs by MTT assay; assay type: functional, cell-based; conditions: HCT-116, 72 h; summary of the method: as §2
Mus musculus = organism: Mus musculus; assay: Cytotoxicity against NQO1-deficient mouse L929 cells assessed as reduction in cell viability after 72 hrs by MTT assay; assay type: toxicity, cell-based; conditions: l929
V79 [17] = assay: Selectivity index, ratio of IC50 for NQO1-deficient chinese hamster V79 cells to IC50 for human MDA-MB-435 cells overexpressing NQO1; summary of the method: as §1
SF-295 [18] = assay: Selectivity index, ratio of IC50 for NQO1-deficient human PBMC to IC50 for human SF295 cells overexpressing NQO1; summary of the method: as §1
L929 [19] = assay: Selectivity index, ratio of IC50 for NQO1-deficient mouse L929 cells to IC50 for human OVCAR8 cells overexpressing NQO1; summary of the method: as §1
L929 [20] = assay: Selectivity index, ratio of IC50 for NQO1-deficient mouse L929 cells to IC50 for human MDA-MB-435 cells overexpressing NQO1; summary of the method: as §1
OVCAR-8 [21] = assay: Selectivity index, ratio of IC50 for NQO1-deficient human PBMC to IC50 for human OVCAR8 cells overexpressing NQO1
Summary of the method: as §1, with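 “line. All IC50s come from 72 h MTT assays.” for “line.”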

L929 [22] = assay: Selectivity index, ratio of IC50 for NQO1-deficient mouse L929 cells to IC50 for human SF295 cells overexpressing NQO1; summary of the method: as §1
OVCAR-8 [23] = assay: Selectivity index, ratio of IC50 for NQO1-deficient chinese hamster V79 cells to IC50 for human OVCAR8 cells overexpressing NQO1
Summary of the method: as §1, with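 “line. All IC50s come from 72 h MTT assays.” for “line.”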

SF-295 [24] = assay: Selectivity index, ratio of IC50 for NQO1-deficient chinese hamster V79 cells to IC50 for human SF295 cells overexpressing NQO1; summary of the method: as §1
[25] = Selectivity index, ratio of IC50 for NQO1-deficient human PBMC to IC50 for human MDA-MB-435 cells overexpressing NQO1; summary of the method: as §1

Row | SMILES | Ratio IC50 (V79 [1]) | IC50 [2] | IC50 [3] | IC50 [4] | Ratio IC50 (L929 [5]) | Ratio IC50 (PC-3) | Ratio IC50 (L929 [9]) | IC50 [10] | Ratio IC50 (HL-60 [11]) | IC50 [12] | Ratio IC50 (HL-60 [13]) | IC50 [14] | IC50 [15] | IC50 [16] | IC50 (Mus musculus) | Ratio IC50 (V79 [17]) | Ratio IC50 (SF-295 [18]) | Ratio IC50 (L929 [20]) | Ratio IC50 (L929 [22]) | Ratio IC50 [25] | also measured
1 | C#Cc1cccc(NC2C3=C(OC2(C)C)c2ccccc2C(=O)C3=O)c1 (centres undefined) | 1.1 | 2800 nM | 1860 nM | 260 nM | 1.3 | 1.5 | 9.6 | 2160 nM | 10.7 | 2040 nM | 8.3 | 2590 nM | 2530 nM | 1480 nM | 2500 nM | – | – | – | – | – | Ratio IC50 (HCT-116 [6]): 1.45; Ratio IC50 (HCT-116 [7]): 1.89; Ratio IC50 (HCT-116 [8]): 1.68
2 | CC1(C)OC2=C(C(=O)C(=O)c3ccccc32)[C@@H](n2cc(C[Se]c3ccccc3)nn2)[C@@H]1Br | 1.1 | – | 1900 nM | 1220 nM | 0.9 | 0.9 | 1.4 | 2170 nM | 1.5 | 1310 nM | 1.7 | 1520 nM | 920 nM | 1110 nM | 1740 nM | 1.6 | 1.2 | 1.3 | 1.1 | – | Ratio IC50 (L929 [19]): 1.8; Ratio IC50 (HCT-116 [6]): 1.9; Ratio IC50 (HCT-116 [8]): 1.5; Ratio IC50 (OVCAR-8 [21]): 2; Ratio IC50 (OVCAR-8 [23]): 2.3
3 | O=C1C=C(NCc2cn(C[Se]c3ccccc3)nn2)C(=O)c2ccccc21 | – | 4750 nM | 2080 nM | 1130 nM | – | – | 3.3 | 3990 nM | 4.2 | 3090 nM | 3.5 | 970 nM | 1890 nM | 1720 nM | 3830 nM | – | 4.8 | – | 3.9 | – | Ratio IC50 (SF-295 [24]): 4.1; Ratio IC50 (HCT-116 [6]): 2.3; Ratio IC50 (HCT-116 [7]): 2.7; Ratio IC50 (HCT-116 [8]): 2.2
4 | O=C1C2=C(OC(Cn3cc(C[Se]c4ccccc4)nn3)C2)C(=O)c2ccccc21 (centres undefined) | 1.4 | 2800 nM | 1400 nM | 820 nM | 1.5 | 2 | 2.6 | 2020 nM | – | 620 nM | 2.4 | 980 nM | 910 nM | 2420 nM | 2150 nM | 3.2 | 2.8 | 3.4 | 2.1 | 4.5 | Ratio IC50 (L929 [19]): 2.3; Ratio IC50 (OVCAR-8 [21]): 3; Ratio IC50 (OVCAR-8 [23]): 2.2
5 | O=C1C(Br)=C(NCc2cn(C[Se]c3ccccc3)nn2)C(=O)c2ccccc21 | – | 3860 nM | 2290 nM | 1110 nM | – | – | 2.9 | 3030 nM | 3.4 | 1430 nM | 2.7 | 1610 nM | – | 1670 nM | 3300 nM | 2.1 | – | 2.3 | 2 | 2.6 | Ratio IC50 (SF-295 [24]): 1.8; Ratio IC50 (HCT-116 [6]): 1.8; Ratio IC50 (HCT-116 [8]): 1.9
6 | [N-]=[N+]=NCC1CC2=C(O1)C(=O)c1ccccc1C2=O (centres undefined) | 6.3 | 3210 nM | 390 nM | 310 nM | 5.5 | 8.2 | 6.9 | 2470 nM | 10.3 | 200 nM | 7.9 | 350 nM | 350 nM | 240 nM | 2150 nM | 12.3 | 9.1 | 10.7 | 6.1 | 16 | Ratio IC50 (SF-295 [24]): 7; Ratio IC50 (L929 [19]): 6.1; Ratio IC50 (HCT-116 [6]): 10.2; Ratio IC50 (HCT-116 [7]): 13.3; Ratio IC50 (HCT-116 [8]): 8.9; Ratio IC50 (OVCAR-8 [21]): 9.1; Ratio IC50 (OVCAR-8 [23]): 7
7 | CC1(C)CC(Nc2cccc(-c3cn(C[Se]c4ccccc4)nn3)c2)C2=C(O1)C(=O)c1ccccc1C2=O (centres undefined) | – | 4160 nM | 2600 nM | 2000 nM | – | – | 1.6 | 3650 nM | 2 | 1490 nM | 1.8 | 1880 nM | 3090 nM | 4900 nM | 3300 nM | 2.4 | – | 2.2 | 1.7 | 2.8 | Ratio IC50 (SF-295 [24]): 1.9
8 | CC1(C)OC2=C(C(=O)C(=O)c3ccccc32)C(N=[N+]=[N-])[C@@H]1Br (some centres undefined) | 1.4 | – | 1680 nM | – | 1.2 | 2.1 | 1.4 | 2400 nM | 2.5 | 1540 nM | 1.6 | – | 2240 nM | 2480 nM | 2040 nM | 1.5 | 1.8 | 1.3 | 1 | 2.3 | IC50 at 72 h ([2]; human): 3580 nM
9 | [N-]=[N+]=NCC1CC2=C(O1)c1ccccc1C(=O)C2=O (centres undefined) | 1.6 | 1800 nM | 510 nM | 820 nM | 2 | 3.5 | 1.2 | 820 nM | – | 390 nM | 1 | 390 nM | 350 nM | 630 nM | 1060 nM | 2.1 | 4.6 | 2.7 | 2.7 | 4.6 | Ratio IC50 (L929 [19]): 3; Ratio IC50 (HCT-116 [6]): 1.3; Ratio IC50 (HCT-116 [7]): 2.8; Ratio IC50 (OVCAR-8 [21]): 5.1; Ratio IC50 (OVCAR-8 [23]): 2.3
10 | O=C1C(=O)c2ccccc2C2=C1CC(Cn1cc(C[Se]c3ccccc3)nn1)O2 (centres undefined) | 1.8 | 1310 nM | 240 nM | 130 nM | 2.5 | 5.4 | 4.7 | 440 nM | 10 | 290 nM | 3.3 | 220 nM | 70 nM | – | 620 nM | 1.5 | 5.9 | 2.1 | 2.8 | 4.5 | Ratio IC50 (SF-295 [24]): 2; Ratio IC50 (L929 [19]): 8.8; Ratio IC50 (OVCAR-8 [21]): 18.7; Ratio IC50 (OVCAR-8 [23]): 6.2
11 | CC1(C)CC(N=[N+]=[N-])C2=C(O1)C(=O)c1ccccc1C2=O (centres undefined) | – | 6110 nM | 2150 nM | 1660 nM | – | – | 2.4 | 3670 nM | 3.6 | 2720 nM | 2.2 | – | 1480 nM | 2960 nM | 4130 nM | – | 2.9 | – | 2 | – | Ratio IC50 (SF-295 [24]): 1.7; Ratio IC50 (L929 [19]): 2.7; Ratio IC50 (OVCAR-8 [21]): 4.1
